Tests used:
Format in all cases: functional
LOX IMVI = assay: Growth inhibition of human LOXIMVI cells after 48 hrs by SRB assay; conditions: for TGI: read-out: pTGI (converted)
How it was run: (§1)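 NCI five-dose screen across about 60 human tumour cell lines, at 10-fold dilutions from 10^-4 to 10^-8 M with 48 h continuous exposure, read by SRB. Percent growth used time-zero, untreated control and treated absorbances. GI50 was the concentration giving 50% lower net protein increase than controls. Values beyond the tested range were reported as more or less than the maximum or minimum concentration.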

[1] = Anticancer activity against human NCI60 cells assessed as cell growth at 10 uM after 48 hrs by SRB assay; conditions: NCI60, 48 h, read-out: Activity
How it was run: (§2)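 US NCI one-dose screen across about 60 human tumour cell lines. A single concentration of 10^-5 M was applied with 48 h continuous exposure. The end point was sulforhodamine B protein staining, read spectrophotometrically. Results are given as percent growth of treated cells relative to untreated controls.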

CCRF-CEM [2] = assay: Anticancer activity against human CCRF-CEM cells assessed as cell growth at 10 uM after 48 hrs by SRB assay; conditions: read-out: Activity; how it was run: as §2
HCT-15 = assay: Growth inhibition of human HCT15 cells after 48 hrs by SRB assay; conditions: HCT-15, 48 h; how it was run: as §1
HT-29 = assay: Growth inhibition of human HT-29 cells after 48 hrs by SRB assay; conditions: HT-29, 48 h; how it was run: as §1
KM12 = assay: Growth inhibition of human KM12 cells after 48 hrs by SRB assay; conditions: KM12, 48 h; how it was run: as §1
SF-268 = assay: Growth inhibition of human SF268 cells after 48 hrs by SRB assay; conditions: SF-268, 48 h; how it was run: as §1
SNB-19 = assay: Growth inhibition of human SNB19 cells after 48 hrs by SRB assay; conditions: SNB-19, 48 h; how it was run: as §1
SNB-75 = assay: Growth inhibition of human SNB75 cells after 48 hrs by SRB assay; conditions: SNB-75, 48 h; how it was run: as §1
U-251 = assay: Growth inhibition of human U251 cells after 48 hrs by SRB assay; conditions: U-251, 48 h; how it was run: as §1
Malme-3M = assay: Growth inhibition of human MALME-3M cells after 48 hrs by SRB assay; how it was run: as §1
SK-MEL-5 = assay: Growth inhibition of human SK-MEL-5 cells after 48 hrs by SRB assay; conditions: SK-MEL-5, 48 h; how it was run: as §1
IGROV-1 = assay: Growth inhibition of human IGROV1 cells after 48 hrs by SRB assay; conditions: IGROV-1, 48 h; how it was run: as §1
OVCAR-3 = assay: Growth inhibition of human OVCAR-3 cells after 48 hrs by SRB assay; conditions: OVCAR-3, 48 h; how it was run: as §1
ACHN = assay: Growth inhibition of human ACHN cells after 48 hrs by SRB assay; how it was run: as §1
CAKI-1 = assay: Growth inhibition of human Caki1 cells after 48 hrs by SRB assay; conditions: CAKI-1, 48 h; how it was run: as §1
SN12C = assay: Growth inhibition of human SN12C cells after 48 hrs by SRB assay; how it was run: as §1
TK-10 = assay: Growth inhibition of human TK10 cells after 48 hrs by SRB assay; conditions: TK-10, 48 h; how it was run: as §1
UO-31 = assay: Growth inhibition of human UO31 cells after 48 hrs by SRB assay; conditions: UO-31, 48 h; how it was run: as §1
DU-145 [3] = assay: Growth inhibition of human DU145 cells after 48 hrs by SRB assay; conditions: DU-145, 48 h; how it was run: as §1
MCF7 = assay: Growth inhibition of human MCF7 cells after 48 hrs by SRB assay; conditions: MCF7, 48 h; how it was run: as §1
MDA-MB-231 = assay: Growth inhibition of human MDA-MB-231 cells after 48 hrs by SRB assay; conditions: MDA-MB-231, 48 h; how it was run: as §1
[4] = Growth inhibition of human Hs 578T cells after 48 hrs by SRB assay; how it was run: as §1
MDA-MB-435 = assay: Growth inhibition of human MDA-MB-435 cells after 48 hrs by SRB assay; conditions: MDA-MB-435, 48 h; how it was run: as §1
T47D = assay: Growth inhibition of human T47D cells after 48 hrs by SRB assay; how it was run: as §1
DU-145 [5] = assay: Anticancer activity against human DU145 cells assessed as cell growth at 10 uM after 48 hrs by SRB assay; conditions: DU-145, 48 h, read-out: Activity; how it was run: as §2
CCRF-CEM [6] = assay: Growth inhibition of human CCRF-CEM cells after 48 hrs by SRB assay; how it was run: as §1
MOLT-4 = assay: Growth inhibition of human MOLT4 cells after 48 hrs by SRB assay; conditions: MOLT-4, 48 h; how it was run: as §1
[7] = Growth inhibition of human […] cells after 48 hrs by SRB assay; how it was run: as §1
HOP-62 = assay: Growth inhibition of human HOP62 cells after 48 hrs by SRB assay; conditions: HOP-62, 48 h; how it was run: as §1
NCI-H460 = assay: Growth inhibition of human NCI-H460 cells after 48 hrs by SRB assay; conditions: NCI-H460, 48 h, read-out: pTGI (converted); how it was run: as §1
HCT-116 = assay: Growth inhibition of human HCT116 cells after 48 hrs by SRB assay; conditions: HCT-116, 48 h; how it was run: as §1

In the case of `O=C1N=C(N2N=C(c3ccccc3)CC2c2ccccc2O)/C(=C/c2ccc(Cl)cc2)S1` (configuration not stated), the GI50 (LOX IMVI) is reported as 1860 nM and the TGI (LOX IMVI) is reported as 3550 nM.
With `O=C1N=C(N2N=C(c3ccccc3)CC2c2ccccc2O)CS1` (configuration not stated) the growth at 10 µM [1] was 83.6% and the growth at 10 µM (CCRF-CEM [2]) was -5.39%.
Compound `COc1cc(/C=C2/SC(N3N=C(c4ccccc4)CC3c3ccccc3O)=NC2=O)cc(OC)c1O` (configuration not stated) has a GI50 (HCT-15) of 1230 nM, a TGI (HCT-15; read-out: pTGI (converted)) of 2690 nM and a GI50 (HT-29) of 427 nM. For the same compound, the TGI (HT-29; read-out: pTGI (converted)) was 2820 nM, the GI50 (KM12) was 1820 nM and the TGI (KM12; read-out: pTGI (converted)) was 3630 nM. The GI50 (SF-268) was 1860 nM, the TGI (SF-268; read-out: pTGI (converted)) was 4470 nM and the GI50 (SNB-19) was 1780 nM. The TGI (SNB-19; read-out: pTGI (converted)) was 3720 nM, the GI50 (SNB-75) was 1740 nM and the TGI (SNB-75; read-out: pTGI (converted)) was 4270 nM. The GI50 (U-251) was 1510 nM, the TGI (U-251; read-out: pTGI (converted)) was 2820 nM and the GI50 (LOX IMVI) was 1550 nM. For the same compound, the TGI (LOX IMVI) was 2950 nM, the GI50 (Malme-3M) was 2000 nM and the TGI (Malme-3M; read-out: pTGI (converted)) was 4900 nM. The GI50 (SK-MEL-5) was 1910 nM, the TGI (SK-MEL-5; read-out: pTGI (converted)) was 10500 nM and the GI50 (IGROV-1) was 1580 nM. For the same compound, the TGI (IGROV-1; read-out: pTGI (converted)) was 2880 nM, the GI50 (OVCAR-3) was 1410 nM and the TGI (OVCAR-3; read-out: pTGI (converted)) was 2820 nM. For the same compound, the GI50 (ACHN) was 1170 nM, the TGI (ACHN; read-out: pTGI (converted)) was 10200 nM and the GI50 (CAKI-1) was 1020 nM. It also gave a TGI (CAKI-1; read-out: pTGI (converted)) of 3240 nM, a GI50 (SN12C) of 1580 nM and a TGI (SN12C; read-out: pTGI (converted)) of 4900 nM. For the same compound, the GI50 (TK-10) was 1780 nM, the TGI (TK-10; read-out: pTGI (converted)) was 3980 nM and the GI50 (UO-31) was 1910 nM. For the same compound, the TGI (UO-31; read-out: pTGI (converted)) was 4270 nM, the GI50 (DU-145 [3]) was 1550 nM and the TGI (DU-145 [3]; read-out: pTGI (converted)) was 3090 nM. The GI50 (MCF7) was 1950 nM, the TGI (MCF7; read-out: pTGI (converted)) was 4900 nM and the GI50 (MDA-MB-231) was 1450 nM. It also gave a TGI (MDA-MB-231; read-out: pTGI (converted)) of 3020 nM, a GI50 [4] of 1380 nM and a TGI ([4]; read-out: pTGI (converted)) of 3720 nM. The GI50 (MDA-MB-435) was 1820 nM, the TGI (MDA-MB-435; read-out: pTGI (converted)) was 3630 nM and the GI50 (T47D) was 1780 nM. For the same compound, the TGI (T47D; read-out: pTGI (converted)) was 3980 nM, the growth at 10 µM [1] was 42.6% and the growth at 10 µM (DU-145 [5]) was -57%. The GI50 (CCRF-CEM [6]) was 2000 nM, the TGI (CCRF-CEM [6]; read-out: pTGI (converted)) was 5620 nM and the GI50 (MOLT-4) was 1700 nM. For the same compound, the GI50 [7] was 1700 nM, the TGI ([7]; read-out: pTGI (converted)) was 6920 nM and the GI50 (HOP-62) was 759 nM. The TGI (HOP-62; read-out: pTGI (converted)) was 15500 nM, the TGI (NCI-H460) was 3310 nM and the GI50 (HCT-116) was 1550 nM. It also gave a TGI (HCT-116; read-out: pTGI (converted)) of 2950 nM.
